PMC7090343 (Heliyon, 2020)
Converted amounts (≈) assume the structure as drawn. Where two headings read alike, the source gives them in different places. Marks after values point to notes of the source that are not given here.

Experiments:
[1] = In vitro antioxidation activity; settings: DPPH assay, mean of three replicates; for EC50 (antioxidation activity), crude and partitioned extracts: Table 1 experiment
Summary of the method: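 Five concentrations of test compound or extract were prepared in DMSO. Each was mixed with 0.15 mM DPPH in methanol and held at 25 °C for 30 min, then A517 was read. Ascorbic acid served as reference standard. Antioxidation (%) = [(A control − A sample)/A control] × 100. EC50 came from linear and nonlinear regression of % activity against concentration. Triplicates were used.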

human tyrosinase = settings: ref An et al., 2010, cited from earlier work

SMILES	EC50 (antioxidation activity), crude and partitioned extracts [1]	EC50 (antioxidation activity), crude and partitioned extracts ([1]; listed as ascorbic acid) [µg/mL]	EC50 value of pooled fractions after SG60CC ([1]; nonlinear regression, Table 4 experiment)	Type of inhibition of human tyrosinase (human tyrosinase; for L-DOPA)	Type of inhibition of human tyrosinase (human tyrosinase; for tyrosine)
O=C1O[C@H]([C@@H](O)CO)C(O)=C1O [Ascorbic acid, ascorbic acid]	89.82^a μg/mL	89.8 (≈ 510 µM)	71.5^a μg/mL	–	–
O=C(O)/C=C/c1ccc(O)cc1 [p-coumaric acid]	–	–	–	competitive	mixed type
